According to ChEMBL document CHEMBL3352241, “Design, synthesis and pharmacological evaluation of chalcone derivatives as acetylcholinesterase inhibitors” (Bioorg Med Chem, 2014):

Columns and labels:
Acetylcholinesterase [1] = target: T1, Acetylcholinesterase (Homo sapiens, UniProt P22303); assay: Inhibition of AChE (unknown origin) using acetylthiocholine iodide as substrate incubated for 25 mins by Ellman's method
Procedure, shortened: (§1)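 Ellman spectrophotometric assay, slightly modified. Compounds were dissolved in tween 80 (0.06% final per reaction), then diluted in 2% tween 80–water. The enzyme, substrate (acetylthiocholine iodide for AChE, butyrylthiocholine iodide for BuChE) and compound were incubated in Na2HPO4/NaH2PO4 buffer pH 8.0 at 30 °C for 25 min. The reaction was stopped with 20% SDS, 10 mmol/L DTNB was added, and absorbance was read at 412 nm. Five concentrations per compound, in triplicate, spanned 20–80% inhibition. IC50 was calculated by the Bliss method and reported as mean ± SD.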

Cholinesterase = Cholinesterase (Homo sapiens, UniProt P06276); assay: Inhibition of BuChE (unknown origin) using butyrylthiocholine iodide as substrate incubated for 25 mins by Ellman's method
Procedure, shortened: as §1, with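 “min.” for “min. The reaction was stopped with 20% SDS, 10 mmol/L DTNB was added, and absorbance was read at 412 nm. Five concentrations per compound, in triplicate, spanned 20–80% inhibition.”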

[2] = target: Cholinesterases; ACHE & BCHE (Homo sapiens) (UniProt P06276+P22303); assay: Selectivity ratio of IC50 for BChE (unknown origin) to IC50 for AChE (unknown origin)
[3] = Octanol-water partition coefficient, log P of the compound at pH 7.4 by classical shake-flask method; assay type: physicochemical
Acetylcholinesterase [4] = target: T1, Acetylcholinesterase; assay: Non-competitive inhibition of AChE (unknown origin) incubated for 25 mins by Lineweaver-Burk plot analysis
Acetylcholinesterase [5] = target: T1, Acetylcholinesterase; assay: Competitive inhibition of AChE (unknown origin) incubated for 25 mins by Lineweaver-Burk plot analysis

T1 sequence (P22303 whole entry): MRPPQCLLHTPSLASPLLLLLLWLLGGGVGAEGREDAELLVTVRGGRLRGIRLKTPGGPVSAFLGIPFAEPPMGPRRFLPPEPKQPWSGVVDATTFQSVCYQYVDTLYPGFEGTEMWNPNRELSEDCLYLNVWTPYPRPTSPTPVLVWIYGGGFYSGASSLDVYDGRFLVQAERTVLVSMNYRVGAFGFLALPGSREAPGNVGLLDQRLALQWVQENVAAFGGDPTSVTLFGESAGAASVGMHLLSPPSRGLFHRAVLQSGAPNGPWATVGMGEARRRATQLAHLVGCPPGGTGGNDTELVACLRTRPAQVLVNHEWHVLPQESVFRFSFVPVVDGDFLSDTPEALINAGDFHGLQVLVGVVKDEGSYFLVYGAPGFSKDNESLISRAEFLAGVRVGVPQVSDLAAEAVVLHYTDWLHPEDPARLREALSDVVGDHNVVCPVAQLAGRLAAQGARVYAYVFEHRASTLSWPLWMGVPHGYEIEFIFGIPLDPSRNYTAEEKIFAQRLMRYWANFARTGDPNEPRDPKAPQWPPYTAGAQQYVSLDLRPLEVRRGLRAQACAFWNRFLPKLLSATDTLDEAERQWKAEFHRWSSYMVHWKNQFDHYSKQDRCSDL
Cholinesterases; ACHE & BCHE (Homo sapiens), sequence (P06276 whole entry, looked up): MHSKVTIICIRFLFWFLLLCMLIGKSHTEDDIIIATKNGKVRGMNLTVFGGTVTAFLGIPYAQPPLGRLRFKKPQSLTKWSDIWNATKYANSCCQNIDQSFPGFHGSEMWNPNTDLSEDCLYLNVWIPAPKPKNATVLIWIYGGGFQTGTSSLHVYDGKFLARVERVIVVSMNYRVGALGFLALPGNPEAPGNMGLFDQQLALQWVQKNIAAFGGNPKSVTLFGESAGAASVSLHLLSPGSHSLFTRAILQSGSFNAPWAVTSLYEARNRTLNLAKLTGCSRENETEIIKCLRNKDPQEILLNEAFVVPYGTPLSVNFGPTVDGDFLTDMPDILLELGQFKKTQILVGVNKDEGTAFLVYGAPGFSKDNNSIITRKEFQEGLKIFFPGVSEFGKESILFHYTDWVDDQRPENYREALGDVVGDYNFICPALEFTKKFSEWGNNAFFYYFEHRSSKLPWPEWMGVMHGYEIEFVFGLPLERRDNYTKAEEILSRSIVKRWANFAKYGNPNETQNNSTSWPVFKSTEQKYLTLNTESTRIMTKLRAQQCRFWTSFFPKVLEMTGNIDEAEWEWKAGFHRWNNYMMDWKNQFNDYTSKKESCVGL
Cholinesterases; ACHE & BCHE (Homo sapiens), sequence (P22303 whole entry, looked up): as the sequence (P22303 whole entry) above
Cholinesterase, sequence (P06276 whole entry): as the sequence (P06276 whole entry, looked up) above

Row | Structure (SMILES) | IC50 (Acetylcholinesterase [1]) | IC50 (Cholinesterase) | Ratio IC50 [2] | logD [3] | Ki (Acetylcholinesterase [4]) | Ki (Acetylcholinesterase [5])
1 | CCCN(CCC)CCOc1ccc(C(=O)/C=C/c2ccccc2)cc1 | 64.5 µM | 52.6 µM | 0.81 | 1.86 | – | –
2 | CCCN(CCC)CCCCOc1ccc(C(=O)/C=C/c2ccccc2)cc1 | 5.91 µM | 8.84 µM | 1.5 | 1.95 | – | –
3 | CCCCN(CCCC)CCCCCCOc1ccc(C(=O)/C=C/c2ccccc2)cc1 | 163 µM | 75.1 µM | 0.46 | 2.19 | – | –
4 | O=C(/C=C/c1ccccc1)c1ccc(O)cc1 [4'-HYDROXYCHALCONE] | > 500 µM | > 500 µM | – | – | – | –
5 | CCN(CC)CCOc1ccc(C(=O)/C=C/c2ccccc2)cc1 | 7.63 µM | 31.6 µM | 4.14 | 1.61 | – | –
6 | CCCCN(CCCC)CCOc1ccc(C(=O)/C=C/c2ccccc2)cc1 | 253 µM | 279 µM | 1.1 | 2 | – | –
7 | CCN(CC)CCCCCOc1ccc(C(=O)/C=C/c2ccccc2)cc1 | 34.1 µM | 26.3 µM | 0.77 | 1.84 | – | –
8 | CN(C)CCCCCCOc1ccc(C(=O)/C=C/c2ccccc2)cc1 | 14.2 µM | 10.4 µM | 0.73 | 1.8 | – | –
9 | CCCN(CCC)CCCOc1ccc(C(=O)/C=C/c2ccccc2)cc1 | 24.6 µM | 10.1 µM | 0.41 | 1.91 | – | –
10 | CN(C)CCCCCOc1ccc(C(=O)/C=C/c2ccccc2)cc1 | 13.1 µM | 17.4 µM | 1.33 | 1.73 | – | –
11 | CCN(CC)CCCCCCOc1ccc(C(=O)/C=C/c2ccccc2)cc1 | 50.4 µM | 18.5 µM | 0.37 | 1.91 | – | –
12 | CCCCN(CCCC)CCCCCOc1ccc(C(=O)/C=C/c2ccccc2)cc1 | 76.9 µM | 96.9 µM | – | 2.14 | – | –
13 | CN(C)CCCOc1ccc(C(=O)/C=C/c2ccccc2)cc1 | 10.5 µM | 32.3 µM | 3.08 | 1.59 | – | –
14 | CCCCN(CCCC)CCCCOc1ccc(C(=O)/C=C/c2ccccc2)cc1 | 21.9 µM | 41.9 µM | 1.91 | 2.09 | – | –
15 | CCCN(CCC)CCCCCCOc1ccc(C(=O)/C=C/c2ccccc2)cc1 | 44.1 µM | 40.7 µM | 0.92 | 2.07 | – | –
16 | CCN(CC)CCCOc1ccc(C(=O)/C=C/c2ccccc2)cc1 | 22.5 µM | 20.1 µM | 0.89 | 1.71 | – | –
17 | CCCCN(CCCC)CCCOc1ccc(C(=O)/C=C/c2ccccc2)cc1 | 152 µM | 68.3 µM | 0.45 | 2.06 | – | –
18 | CCCN(CCC)CCCCCOc1ccc(C(=O)/C=C/c2ccccc2)cc1 | 29.5 µM | 39.7 µM | 2.09 | 2.01 | – | –
19 | CN(C)CCOc1ccc(C(=O)/C=C/c2ccccc2)cc1 | 4.68 µM | 20.4 µM | 4.35 | 1.49 | 3.52 µM | 7.99 µM
20 | CCN(CC)CCCCOc1ccc(C(=O)/C=C/c2ccccc2)cc1 | 23.2 µM | 10.2 µM | 0.44 | 1.74 | – | –
21 | CN(C)CCCCOc1ccc(C(=O)/C=C/c2ccccc2)cc1 | 8.95 µM | 11.8 µM | 1.32 | 1.64 | – | –
